This is an account of results in ChEMBL document CHEMBL2331406, “In vitro activity of scorpiand-like azamacrocycle derivatives in promastigotes and intracellular amastigotes of Leishmania infantum and Leishmania braziliensis” (Eur J Med Chem, 2013).

In assay [1] the test system is Leishmania braziliensis. In words: Antileishmanial activity against axenic amastigote form of Leishmania braziliensis MHOM/BR/1975/M2904 after 72 hrs by haemocytometric analysis. The class given is functional, MHOM/BR/75/M2904. The settings on record: Leishmania braziliensis, MHOM/BR/75/M2904, 72 h. The gist of the method: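 Axenic amastigotes made by culturing promastigotes 3 days at 37 °C in M199 with 10% heat-inactivated FCS plus organic acids, amino acids, sucrose, bicarbonate, MES, haemin and gentamicin, pH 5.4. Compound effect counted in a Neubauer haemocytometer chamber. IC50 by linear regression of Kc values at 1, 10, 25, 50 and 100.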

In assay [2] the test system is Leishmania infantum. The assay is described as follows: Antileishmanial activity against promastigote form of Leishmania infantum MCAN/ES/2001/UCM-10 after 72 hrs by haemocytometric analysis. Type of assay: functional, organism-based. The following applies: Leishmania infantum, MCAN/ES/2001/UCM-10, 72 h. The procedure, abridged: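 Promastigotes grown at 28 °C in MTL medium with 10% inactivated FCS. Compounds in DMSO (0.1%), diluted in culture medium to 100, 50, 25, 10 and 1. Cells counted at 72 h in a Neubauer haemocytometric chamber. IC50 (50% inhibition) by linear regression of Kc values.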

Assay [3] relates to Leishmania infantum. In words: Antileishmanial activity against promastigote form of Leishmania infantum MCAN/ES/2001/UCM-10 assessed as cytoplasmic membrane disruption at IC25 concentration after 96 hrs by […] electron microscopic analysis relative to control. Type of assay: functional, organism-based. The gist of the method:
(§1)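 Promastigotes at 5 × 10^5 cells/mL in MTL medium with compound at IC25 for 96 h. Ultrastructure examined by transmission electron microscopy against untreated control parasites.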

Assay [4] deals with Leishmania infantum. In words: Antileishmanial activity against promastigote form of Leishmania infantum MCAN/ES/2001/UCM-10 assessed as disorganized cytoplasm at IC25 concentration after 96 hrs by […] electron microscopic analysis relative to control. Type of assay: functional, organism-based. The procedure, abridged: as §1
Assay [5] deals with Leishmania infantum. In words: Antileishmanial activity against promastigote form of Leishmania infantum MCAN/ES/2001/UCM-10 assessed as swollen mitochondria at IC25 concentration after 96 hrs by […] electron microscopic analysis relative to control. Type of assay: functional, organism-based. The gist of the method:
as §1

Assay [6] deals with Leishmania infantum. The assay is described as follows: Antileishmanial activity against promastigote form of Leishmania infantum MCAN/ES/2001/UCM-10 assessed as swollen kinetoplast at IC25 concentration after 96 hrs by […] electron microscopic analysis relative to control. Type of assay: functional, organism-based. The procedure, abridged: as §1
Assay [7] has as its system Leishmania infantum. In words: Antileishmanial activity against promastigote form of Leishmania infantum MCAN/ES/2001/UCM-10 assessed as corrugated cytoplasmic membrane at IC25 concentration after 96 hrs by […] electron microscopic analysis. Type of assay: functional, organism-based. The procedure, abridged: as §1
The test system of assay [8] is Leishmania infantum. In words: Antileishmanial activity against promastigote form of Leishmania infantum MCAN/ES/2001/UCM-10 assessed as size reduction at IC25 concentration after 96 hrs by […] electron microscopic analysis. The class given is functional, organism-based. The gist of the method:
as §1

Assay [9] relates to Leishmania infantum. The assay is described as follows: Antileishmanial activity against promastigote form of Leishmania infantum MCAN/ES/2001/UCM-10 assessed as high electro density at IC25 concentration after 96 hrs by […] electron microscopic analysis. The class given is functional, organism-based. The procedure, abridged:
as §1

The test system of assay [10] is Leishmania braziliensis MHOM/BR/75/M2904. The assay is described as follows: Inhibition of promastigote form Leishmania braziliensis MHOM/BR/1975/M2904 Fe-SOD at 12.5 uM by NBT reduction assay relative to control. The gist of the method: (§2)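 Promastigotes sonicated in sucrose/Tris-HCl/EDTA buffer, pH 7.8, and centrifuged. Protein precipitating at 35–85% ammonium sulphate desalted into 20 mM potassium phosphate with 1 mM EDTA, pH 7.8. Protein measured by Bradford. Fe-SOD activity read spectrophotometrically as inhibition of NBT reduction by superoxide, with compounds at 0.1–50. IC50 by linear regression of Kc values; three determinations; Newman-Keuls test vs control homogenate.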

Assay [11] deals with Leishmania infantum. In words: Inhibition of promastigote form Leishmania infantum MCAN/ES/2001/UCM-10 Fe-SOD at 5 uM by NBT reduction assay relative to control. The procedure, abridged: as §2
The subject of assay [12] is Leishmania braziliensis. In words: Antileishmanial activity against promastigote form of Leishmania braziliensis MHOM/BR/1975/M2904 assessed as structural alterations at IC25 concentration after 96 hrs by MET microscopic analysis. The class given is functional. The settings on record: MHOM/BR/75/M2904. The gist of the method:
as §1

For assay [13], the system named is Leishmania infantum. In words: Antileishmanial activity against promastigote form of Leishmania infantum MCAN/ES/2001/UCM-10 assessed as vacuoles in cytoplasm at IC25 concentration after 96 hrs by […] electron microscopic analysis relative to control. The class given is functional, organism-based. The procedure, abridged:
as §1

For assay [14], the system named is Leishmania infantum. The assay is described as follows: Antileishmanial activity against promastigote form of Leishmania infantum MCAN/ES/2001/UCM-10 assessed as death-like aspect vesicles at IC25 concentration after 96 hrs by […] electron microscopic analysis relative to control. Type of assay: functional, organism-based. The procedure, abridged: as §1

The test system of assay [15] is Leishmania braziliensis. In words: Antileishmanial activity against promastigote form of Leishmania braziliensis MHOM/BR/1975/M2904 assessed as disorganized flagellar pocket at IC25 concentration after 96 hrs by MET microscopic analysis. The class given is functional. The following applies: MHOM/BR/75/M2904. The procedure, abridged:
as §1

The test system of assay [16] is Leishmania braziliensis. The assay is described as follows: Antileishmanial activity against promastigote form of Leishmania braziliensis MHOM/BR/1975/M2904 assessed as disorganized flagellum at IC25 concentration after 96 hrs by MET microscopic analysis. The settings on record: MHOM/BR/75/M2904. The class given is functional. The gist of the method:
as §1

Assay [17] has as its system Leishmania braziliensis. The assay is described as follows: Antileishmanial activity against promastigote form of Leishmania braziliensis MHOM/BR/1975/M2904 assessed as small vacuoles at IC25 concentration after 96 hrs by MET microscopic analysis. The class given is functional. The following applies: MHOM/BR/75/M2904. The gist of the method:
as §1

The subject of assay [18] is Leishmania braziliensis. In words: Antileishmanial activity against promastigote form of Leishmania braziliensis MHOM/BR/1975/M2904 assessed as lipid natured cytoplasm at IC25 concentration after 96 hrs by MET microscopic analysis. Type of assay: functional. The settings on record: MHOM/BR/75/M2904. The gist of the method: as §1
The test system of assay [19] is Leishmania braziliensis. The assay is described as follows: Antileishmanial activity against promastigote form of Leishmania braziliensis MHOM/BR/1975/M2904 assessed as nuclear alterations at IC25 concentration after 96 hrs by MET microscopic analysis. The class given is functional. The following applies: MHOM/BR/75/M2904. The gist of the method:
as §1

Assay [20] relates to Leishmania braziliensis. In words: Antileishmanial activity against promastigote form of Leishmania braziliensis MHOM/BR/1975/M2904 assessed as empty vacuoles at IC25 concentration after 96 hrs by MET microscopic analysis. Type of assay: functional. The following applies: MHOM/BR/75/M2904. The gist of the method: as §1
For assay [21], the system named is Leishmania braziliensis. In words: Antileishmanial activity against promastigote form of Leishmania braziliensis MHOM/BR/1975/M2904 assessed as swollen parasites at IC25 concentration after 96 hrs by MET microscopic analysis. The class given is functional. The following applies: MHOM/BR/75/M2904. The procedure, abridged: as §1
Assay [22] has as its system Leishmania braziliensis. In words: Antileishmanial activity against promastigote form of Leishmania braziliensis MHOM/BR/1975/M2904 assessed as structural disruptions at IC25 concentration after 96 hrs by MET microscopic analysis. The class given is functional. The settings on record: MHOM/BR/75/M2904. The procedure, abridged:
as §1

For assay [23], the system named is Leishmania infantum. In words: Antileishmanial activity against promastigote form of Leishmania infantum MCAN/ES/2001/UCM-10 assessed as mortality at IC25 concentration after 96 hrs by […] electron microscopic analysis. Type of assay: functional, organism-based. The gist of the method:
as §1

The structures appear in SMILES notation. Active and inactive are the calls of the source. The calls are words filed in the database; no cut-off is given here.

Take `Cl.c1cncc(CNCCN2CCNCc3cccc(n3)CNCC2)c1`: the IC50 (as a rule, the midpoint of a concentration-inhibition curve) in [1] came out at 23.9 µM; in assay [2], 18.8 µM. The outcome in assay [3], in [4], in [5], in assay [6], in assay [7] and in assay [8] was Active. Further, the outcome in assay [9] was Active. For the same molecule, the inhibition in assay [10] and in assay [11] was 100% each time.
`Br.NCCN1CCNCc2cccc(n2)CNCC1`: the IC50 in assay [1] stood at 16 µM; in [2] it was 18.9 µM.
In the case of `Cl.c1cc2nc(c1)CNCCN(CCNCc1cccc3ccccc13)CCNC2`, the IC50 in assay [1] came to 24.9 µM; in assay [2], 21.7 µM. In assay [12], the outcome was inactive. Further, the result in assay [5], in assay [6], in [13], in assay [14], in assay [7] and in assay [8] was Active. Also, the result in assay [9] was Active.
Regarding `Cl.c1ccc(CNCCN2CCNCc3cccc(n3)CNCC2)nc1`, the IC50 stood at 16 µM in assay [1] and 15.5 µM in assay [2]. Also, the result in assay [15], in assay [16], in assay [17], in [18], in [20] and in assay [21] was Active. Further, the outcome in [22] and in assay [23] was Active. The outcome in assay [19] was inactive.
